From ChEMBL document CHEMBL5143667, “Identification of Aloe-derived natural products as prospective lead scaffolds for SARS-CoV-2 main protease (Mpro) inhibitors” (Bioorg Med Chem Lett, 2022) come the findings set out here.

In test [1] the target is Replicase polyprotein 1ab (Severe acute respiratory syndrome coronavirus 2) (UniProt P0DTD1). As to the kind of experiment: Inhibition of SARS-CoV-2 main protease expressed in Escherichia coli using DABCYL-KTSAVLQ1SGFRKM-E(EDANS)-NH2 peptide as substrate at 100 uM incubated for 30 mins by FRET based assay relative to control. A digest of the protocol:
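Started by adding substrate–inhibitor mix to enzyme. Ex 360/Em 460 nm every 2.5 min for 1 h. Initial velocity from first 20 min, substrate background subtracted, % inhibition vs DMSO control. Triplicate, mean ± SD.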

The target in test [2] is Replicase polyprotein 1ab (Severe acute respiratory syndrome coronavirus 2, UniProt P0DTD1). The test is described as follows: Inhibition of SARS-CoV-2 main protease expressed in Escherichia coli using DABCYL-KTSAVLQ1SGFRKM-E(EDANS)-NH2 peptide as substrate incubated for 30 mins by FRET based assay. An outline of the steps: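 Same FRET set-up with varied inhibitor concentrations: 50 nM Mpro, 10 μM substrate, Tris-HCl/NaCl/EDTA/DTT buffer, pH 7.3, room temperature, read every 2.5 min for 1 h. Initial slopes from first 20 min, % inhibition vs DMSO. IC50 by nonlinear regression, three-parameter dose–response inhibition model. Triplicates, mean ± SD.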

Square brackets hold non-standard residues; d marks the D form. Peptide text beside a SMILES is read from it. * marks the point of attachment. Nle = CCCC[C@H](N)C(=O)O; Cbz = O=C(OCc1ccccc1)*

For the molecule `CC(C)C[C@H](NC(=O)[C@H](Cc1ccccc1)C[C@@H](O)[C@H](Cc1ccccc1)NC(=O)OC(C)(C)C)C(=O)N[C@@H](Cc1ccccc1)C(N)=O`, the inhibition in test [1] worked out at 65%.

For `CC1=C(O)C(=O)C=C2C1=CC=C1[C@@]2(C)CC[C@@]2(C)[C@@H]3C[C@](C)(C(=O)O)CC[C@]3(C)CC[C@]12C`, the inhibition in test [1] was found to be 57.7%.

In test [1], `COc1cc(C)c2c(=O)cc(C[C@@H](C)O)oc2c1[C@@H]1O[C@H](CO)[C@@H](O)[C@H](O)[C@H]1OC(=O)/C=C/c1ccc(O)cc1` showed an inhibition of 72.6%. The molecule also had a 50% inhibitory concentration (IC50) in test [2] of 125 µM. The like results for `CC(=O)Cc1cc(=O)c2c(C)cc(O)c([C@@H]3O[C@H](CO)[C@@H](O)[C@H](O)[C@H]3O)c2o1` were, in that order, 80.1% and 38.9 µM.

For the molecule `CC(NC(=O)[C@H](Cc1ccccc1)NC(=O)OCc1ccccc1)C(=O)CF` (stereo partly specified), the inhibition in test [1] amounted to 90.1%. On the same count and under the same terms, for `CC(NC(=O)Cc1cc(F)cc(F)c1)C(=O)NC1C(=O)N(C)c2ccccc2-c2ccccc21` (stereo unspecified) the value was 53.8%; for `CC(=O)O/N=C1\C(=O)N(Cc2cc(Cl)ccc2Cl)c2ccc(Cl)cc21`, 61.4%. Turning to `CCCC(NC(=O)C(CC(C)C)NC(=O)OCc1ccccc1)C(=O)C(=O)NCc1ccccn1` (stereo unspecified), the inhibition in test [1] turned out to be 98.3%. In test [1], `O=C1CC(=O)c2c(Cl)c(Cl)c(Cl)c(Cl)c21` gave an inhibition of 94.2%. The same molecule gave a 50% inhibitory concentration (IC50) in test [2] of 138 µM. In test [1], `Cn1cc(/C=C/C(=O)c2cccc(F)c2)cc1/C=C/C(=O)NO` registered an inhibition of 51.4%. Still for that read-out and setting: the result for `CC(C)(C)NC(=O)N[C@H](C(=O)N1C[C@H]2[C@@H]([C@H]1C(=O)NC(CC1CCC1)C(=O)C(N)=O)C2(C)C)C(C)(C)C` (stereo partly specified) reads 97.4%. In test [1], `CC(=O)N[C@@H](CC(C)C)C(=O)N[C@@H](CC(C)C)C(=O)N[C@H](C=O)CCCNC(=N)N` returned an inhibition of 59%.

As for `Cc1c(O)cccc1C(=O)N[C@@H](CSc1ccccc1)[C@H](O)CN1C[C@H]2CCCC[C@H]2C[C@H]1C(=O)NC(C)(C)C`, in test [1], the inhibition was found to be 56.1%. On the same count and under the same terms, the result for `Cc1coc2c1C(=O)C(=O)c1c-2ccc2c1CCCC2(C)C` reads 53.9%; that for `CCC[C@H](NC(=O)[C@@H]1[C@H]2CCC[C@H]2CN1C(=O)[C@@H](NC(=O)[C@@H](NC(=O)c1cnccn1)C1CCCCC1)C(C)(C)C)C(=O)C(=O)NC1CC1`, 88.8%. Still for that read-out and setting: for `Nc1ccccc1NC(=O)c1ccc(CNc2nccc(-c3cccnc3)n2)cc1` the value was 66.7%.

`CCCCCCCCCCCCCCCc1cccc(O)c1C(=O)O` [ANACARDIC ACID] gave an inhibition in test [1] of 96.1%. Besides, the IC50 in test [2] is 6.8 µM. Turning to `Cc1cc(C(=O)CN2CCCC2)c(C)n1-c1ccc(F)cc1`, the inhibition in test [1] is 54.8%. The same measure, in the same setting: for `CSCC[C@@H](C=O)NC(=O)[C@H](CC(C)C)NC(=O)[C@H](CC(C)C)NC(C)=O` (Ac-Leu-Leu-Met-aldehyde) the value was 99.8%; for `O=C(O)/C(S)=C/c1c[nH]c2ccc(F)cc12`, 71.5%; for `CC(C)(C)C1NC(=O)O[C@@H]2CCC[C@H]2OC/C=C/C(F)(F)c2nc3ccccc3nc2O[C@@H]2C[C@@H](C(=O)N[C@]3(C(=O)NS(=O)(=O)C4(C)CC4)C[C@H]3C(F)F)N(C2)C1=O` (stereo partly specified), 51.7%. On the same count and under the same terms, for `C=C[C@H]1C[C@]1(NC(=O)[C@@H]1C[C@@H](Oc2ncc(OC)c3ccc(Cl)cc23)CN1C(=O)[C@@H](NC(=O)OC(C)(C)C)C(C)(C)C)C(=O)NS(=O)(=O)C1CC1` the value was 49.4%; for `COc1cc(C)c2c(=O)cc(CC(C)=O)oc2c1[C@@H]1O[C@H](CO)[C@@H](O)[C@H](O)[C@H]1OC(=O)/C=C/c1ccc(O)cc1`, 60.5%.

Molecule `CCCC[C@@H](C=O)NC(=O)[C@H](CC(C)C)NC(=O)OCc1ccccc1` displayed an inhibition in test [1] of 97.2%.

Consider `CCOC(=O)C[C@H](NC(=O)[C@@H](NC(=O)[C@H](CCC(=O)OC)NC(=O)[C@H](CC(=O)OCC)NC(=O)OCc1ccccc1)C(C)C)C(=O)CF`, for which the inhibition in test [1] turned out to be 100%.

`CCCC[C@@H](C=O)NC(=O)[C@H](CC(C)C)NC(=O)[C@H](CC(C)C)NC(C)=O` (Ac-Leu-Leu-[Nle]-aldehyde): the inhibition in test [1] came to 95.2%. Same read-out and setting: for `CC(C)C[C@@H](C=O)NC(=O)[C@H](CC(C)C)NC(=O)[C@H](CC(C)C)NC(=O)OCc1ccccc1` (Cbz-Leu-Leu-Leu-aldehyde) the value was 99%.

As usually defined, the inhibition is the change of the read-out against control, counted positive when it falls. A higher inhibition goes with a response far below the control. The IC50 is the concentration needed to halve the response being measured. Low readings indicate greater potency in that assay, high ones weaker potency in that assay.
